Reference: ChEMBL document CHEMBL4251654, “Structure-based design of human immuno- and constitutive proteasomes inhibitors” (Eur J Med Chem, 2018)

How the values were obtained:
PC-3 = assay: Cytotoxicity against human PC3 cells assessed as reduction in cell viability after 48 hrs by Hoechst 33342 staining based HCS assay; type: functional
Method in brief: (§1)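 Cells were grown at 37 °C, 5% CO2 in medium with 10% FBS, 1% penicillin-streptomycin, 2 mM glutamine: DMEM for HuH7, MDA-MB-231 and fibroblasts, EMEM for Caco2, McCoy's for HCT116, RPMI for PC3 and NCI-H727. 4000 cells/well were seeded and dosed 24 h later at 0.1-25 μM final, from DMSO stocks. After 48 h they were fixed in ethanol/acetic acid and Hoechst-stained nuclei were counted by imaging. Survival is relative to DMSO. EC50 came from dose-response curves.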

MCF7 = assay: Cytotoxicity against human MCF7 cells assessed as reduction in cell viability after 48 hrs by Hoechst 33342 staining based HCS assay; type: functional
Caco-2 = assay: Cytotoxicity against human Caco2 cells assessed as reduction in cell viability after 48 hrs by Hoechst 33342 staining based HCS assay; type: functional; method in brief: as §1
MDA-MB-231 = assay: Cytotoxicity against human MDA-MB-231 cells assessed as reduction in cell viability after 48 hrs by Hoechst 33342 staining based HCS assay; type: functional; method in brief: as §1
Fibroblast = assay: Cytotoxicity against human fibroblasts assessed as reduction in cell viability at 25 uM after 48 hrs by Hoechst 33342 staining based HCS assay
HCT-116 = assay: Cytotoxicity against human HCT116 cells assessed as reduction in cell viability after 48 hrs by Hoechst 33342 staining based HCS assay; type: functional; method in brief: as §1
NCI-H727 = assay: Cytotoxicity against human NCI-H727 cells assessed as reduction in cell viability after 48 hrs by Hoechst 33342 staining based HCS assay; type: functional; method in brief: as §1
Huh-7 = assay: Cytotoxicity against human HuH7 cells assessed as reduction in cell viability after 48 hrs by Hoechst 33342 staining based HCS assay; type: functional; conditions: huh-7; method in brief: as §1
[1] = target: T1, Proteasome subunit beta type-10 (Homo sapiens) (UniProt P40306); assay: Inhibition of human 20S immunoproteasome beta-2 at 50 uM using BocLRR-AMC as substrate incubated for 15 mins measured for 45 mins by fluorescence assay relative to control
T1 sequence (whole entry): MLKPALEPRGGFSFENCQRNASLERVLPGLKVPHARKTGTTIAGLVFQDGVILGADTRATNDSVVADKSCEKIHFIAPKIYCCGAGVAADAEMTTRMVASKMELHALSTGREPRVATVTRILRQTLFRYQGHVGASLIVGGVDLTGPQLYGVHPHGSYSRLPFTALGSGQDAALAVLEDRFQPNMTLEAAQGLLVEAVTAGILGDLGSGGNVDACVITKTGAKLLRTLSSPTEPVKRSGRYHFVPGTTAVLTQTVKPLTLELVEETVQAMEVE

[2] = target: T2, Proteasome Macropain subunit MB1 (Homo sapiens) (UniProt P28074); assay: Inhibition of human 20S constitutive proteasome beta-5 at 50 uM using Suc-LLVY-AMC as substrate incubated for 15 mins measured for 45 mins by fluorescence assay relative to control
T2 sequence (whole entry): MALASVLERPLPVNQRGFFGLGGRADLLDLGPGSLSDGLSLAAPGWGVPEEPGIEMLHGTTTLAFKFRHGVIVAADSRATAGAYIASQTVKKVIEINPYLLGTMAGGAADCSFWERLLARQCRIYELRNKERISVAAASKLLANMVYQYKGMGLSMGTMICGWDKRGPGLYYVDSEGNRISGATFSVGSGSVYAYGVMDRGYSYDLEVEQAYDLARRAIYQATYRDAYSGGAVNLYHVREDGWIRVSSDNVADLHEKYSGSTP
Method in brief: (§2)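 Human 20S cCP or iCP (0.3 nM) was exposed to compound (0.001-50 μM) for 15 min in pH 8 buffer of 20 mM Tris-HCl, 10% glycerol, 0.01% SDS, 2% DMSO. Suc-LLVY-AMC at 20 μM followed. Fluorescence (ex 360/em 460 nm) was read 45 min at 37 °C versus untreated enzyme.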

[3] = target: Proteasome Macropain subunit (Homo sapiens) (UniProt P49721); assay: Inhibition of human 20S constitutive proteasome beta-2 at 50 uM using BocLRR-AMC as substrate incubated for 15 mins measured for 45 mins by fluorescence assay relative to control
Method in brief: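 Purified human 20S proteasome (cCP or iCP), 0.3 nM, preincubated 15 min with compound (0.001-50 μM) in pH 8 buffer of 20 mM Tris-HCl, 10% glycerol, 0.005% Triton X-100, 2% DMSO. Then Boc-LRR-AMC at 50 μM was added. AMC fluorescence (ex 360/em 460 nm) was followed 45 min at 37 °C. Activity is relative to an untreated control.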

[4] = target: T3, Proteasome subunit beta type-10 (Homo sapiens, UniProt P40306); assay: Inhibition of human 20S immunoproteasome beta-2 using BocLRR-AMC as substrate incubated for 15 mins measured for 45 mins by fluorescence assay
T3 sequence (P40306 whole entry): T1 sequence (whole entry)

[5] = target: T4, Proteasome subunit beta type-8 (Homo sapiens) (UniProt P28062); assay: Inhibition of human 20S immunoproteasome beta-5 at 50 uM using Suc-LLVY-AMC as substrate incubated for 15 mins measured for 45 mins by fluorescence assay relative to control; method in brief: as §2
T4 sequence (whole entry): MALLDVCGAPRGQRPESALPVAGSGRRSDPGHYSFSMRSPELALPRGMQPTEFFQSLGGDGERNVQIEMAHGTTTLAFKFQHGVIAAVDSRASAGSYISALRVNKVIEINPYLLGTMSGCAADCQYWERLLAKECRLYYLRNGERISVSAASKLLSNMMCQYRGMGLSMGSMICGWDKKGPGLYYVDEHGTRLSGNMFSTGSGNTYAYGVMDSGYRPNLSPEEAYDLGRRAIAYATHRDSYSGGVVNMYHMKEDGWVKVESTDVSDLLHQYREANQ

[6] = target: T5, Proteasome component C5 (Homo sapiens) (UniProt P20618); assay: Inhibition of human 20S constitutive proteasome beta-1 at 50 uM using Z-LLE-betaNA as substrate incubated for 15 mins measured for 45 mins by fluorescence assay relative to control
T5 sequence (whole entry): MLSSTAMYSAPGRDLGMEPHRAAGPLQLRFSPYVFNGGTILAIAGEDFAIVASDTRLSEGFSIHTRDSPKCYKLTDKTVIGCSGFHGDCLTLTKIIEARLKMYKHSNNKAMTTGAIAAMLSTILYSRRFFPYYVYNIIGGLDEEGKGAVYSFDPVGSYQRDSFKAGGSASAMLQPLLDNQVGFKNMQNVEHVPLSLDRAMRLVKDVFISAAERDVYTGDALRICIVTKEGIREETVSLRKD
Method in brief: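 Human 20S constitutive proteasome, 0.3 nM, was preincubated 15 min with compound (0.001-50 μM) in pH 8 Tris-HCl 20 mM, 10% glycerol, 0.01% SDS, 2% DMSO. Z-LLE-βNA at 50 μM was added. βNA fluorescence (ex 340/em 404 nm) was monitored 45 min at 37 °C against an untreated control.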

[7] = target: T6, Proteasome subunit beta type-8 (Homo sapiens, UniProt P28062); assay: Inhibition of human 20S immunoproteasome beta-5 using Suc-LLVY-AMC as substrate incubated for 15 mins measured for 45 mins by fluorescence assay; method in brief: as §2
T6 sequence (P28062 whole entry): T4 sequence (whole entry)

[8] = target: T7, Proteasome Macropain subunit MB1 (Homo sapiens, UniProt P28074); assay: Inhibition of human 20S constitutive proteasome beta-5 using Suc-LLVY-AMC as substrate incubated for 15 mins measured for 45 mins by fluorescence assay; method in brief: as §2
T7 sequence (P28074 whole entry): T2 sequence (whole entry)

[9] = target: T8, Proteasome subunit beta type-9 (Homo sapiens, UniProt P28065); assay: Inhibition of human 20S immunoproteasome beta-1 using Ac-PAL-AMC as substrate incubated for 15 mins measured for 45 mins by fluorescence assay
T8 sequence (P28065 whole entry): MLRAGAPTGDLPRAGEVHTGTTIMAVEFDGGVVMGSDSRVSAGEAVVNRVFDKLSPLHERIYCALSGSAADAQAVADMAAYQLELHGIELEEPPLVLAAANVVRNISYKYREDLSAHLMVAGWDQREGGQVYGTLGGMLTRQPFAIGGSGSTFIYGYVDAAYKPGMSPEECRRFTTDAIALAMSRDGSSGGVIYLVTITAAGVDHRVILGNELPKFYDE
Method in brief: (§3)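 Human 20S immunoproteasome (0.3 nM) was given 15 min with compound (0.001-50 μM) in pH 8 buffer of 20 mM Tris-HCl, 10% glycerol, 0.01% SDS, 2% DMSO. Ac-PAL-AMC at 50 μM was the substrate. Fluorescence (ex 360/em 460 nm) was followed 45 min at 37 °C relative to control.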

[10] = target: T9, Proteasome subunit beta type-9 (Homo sapiens) (UniProt P28065); assay: Inhibition of human 20S immunoproteasome beta-1 at 50 uM using Ac-PAL-AMC as substrate incubated for 15 mins measured for 45 mins by fluorescence assay relative to control; method in brief: as §3
T9 sequence (whole entry): T8 sequence (P28065 whole entry)

[11] = Homo sapiens, MCF7, 48 h, read-out: EC50
[12] = Homo sapiens, HCT-116, 48 h, read-out: EC50
[13] = Homo sapiens, PC-3, 48 h, read-out: EC50
[14] = Homo sapiens, Caco-2, 48 h, read-out: EC50
[15] = Homo sapiens, MDA-MB-231, 48 h, read-out: EC50

Sequence of Proteasome Macropain subunit (Homo sapiens) (P49721 whole entry): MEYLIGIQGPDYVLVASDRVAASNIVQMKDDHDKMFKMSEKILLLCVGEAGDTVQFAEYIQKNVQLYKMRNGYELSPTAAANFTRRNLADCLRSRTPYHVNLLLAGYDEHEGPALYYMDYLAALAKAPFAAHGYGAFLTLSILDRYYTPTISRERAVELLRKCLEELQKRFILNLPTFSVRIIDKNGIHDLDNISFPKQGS

Row | SMILES | inhibition [1] [%] | inhibition [2] [%] | inhibition [3] [%] | IC50 [4] [µM] | inhibition [5] [%] | inhibition [6] [%] | IC50 [7] [µM] | IC50 [8] [µM] | IC50 [9] [µM] | inhibition [10] [%] | EC50 (MCF7; [11]) [µM] | EC50 (Caco-2; caco-2) | Activity (Fibroblast) | EC50 (HCT-116; [12]) [µM] | EC50 (NCI-H727; nci-h727) | EC50 (Huh-7) | EC50 (PC-3; [13]) [µM] | EC50 (MDA-MB-231; [15]) [µM] | other results
1 | C[C@H](NC(=O)[C@H](Cc1ccc(OCc2ccccc2)cc1)NC(=O)OC(C)(C)C)C(=O)N[C@@H](C[C@]1(O)C(=O)Nc2ccccc21)C(=O)NCc1ccccc1 |  |  |  |  |  |  |  |  |  |  | 26 | Not Active | Non-Toxic | 32 | Not Active | Not Active |  |  | EC50 (PC-3; pc-3): Not Active; EC50 (MDA-MB-231; mda-mb-231): Not Active
2 | NCCCC[C@H](NC(=O)[C@@H](N)Cc1ccc(OCc2ccccc2)cc1)C(=O)N[C@@H](C[C@]1(O)C(=O)Nc2ccccc21)C(=O)NCc1ccccc1 | > 85 | > 85 | > 85 | 0.82 | > 85 | > 85 | 3.8 | 2.9 | 4.3 | > 85 |  |  |  |  |  |  |  |  | 
3 | C[C@@H](NC(=O)[C@H](Cc1ccc(OCc2ccccc2)cc1)NC(=O)OC(C)(C)C)C(=O)N[C@@H](C[C@]1(O)C(=O)Nc2ccccc21)C(=O)NCc1ccccc1 | > 85 | > 85 | > 85 | 21.4 | > 85 | > 85 | 13.2 | 9.2 | 12.5 | > 85 |  |  |  |  |  |  |  |  | 
4 | C[C@H](NC(=O)[C@H](Cc1ccc(OCc2ccccc2)cc1)NC(=O)OC(C)(C)C)C(=O)N[C@@H](C[C@]1(O)C(=O)Nc2ccccc21)C(=O)NCC(C)(C)C | > 85 | > 85 | > 85 | 30 | > 85 | > 85 | 12.6 | 11.3 | 21 | > 85 |  |  |  |  |  |  |  |  | 
5 | CC(C)(C)OC(=O)N[C@@H](Cc1ccc(OCc2ccccc2)cc1)C(=O)N[C@@H](CC(N)=O)C(=O)N[C@@H](C[C@]1(O)C(=O)Nc2ccccc21)C(=O)NCc1ccccc1 |  | > 85 |  |  | > 85 | > 85 | 1.6 | 1.48 | 16.1 | > 85 |  | Not Active | Non-Toxic |  | Not Active | Not Active |  |  | EC50 (PC-3; pc-3): Not Active; EC50 (MCF7; mcf7): Not Active; EC50 (MDA-MB-231; mda-mb-231): Not Active; EC50 (HCT-116; hct-116): Not Active

Further lines, with some results ahead:

Row | inhibition [1] [%] | inhibition [2] [%] | inhibition [3] [%] | IC50 [4] [µM] | inhibition [5] [%] | inhibition [6] [%] | IC50 [7] [µM] | IC50 [8] [µM] | IC50 [9] [µM] | inhibition [10] [%] | SMILES | EC50 (MCF7; [11]) [µM] | EC50 (Caco-2; caco-2) | Activity (Fibroblast) | EC50 (HCT-116; [12]) [µM] | EC50 (NCI-H727; nci-h727) | EC50 (Huh-7) | EC50 (PC-3; [13]) [µM] | EC50 (MDA-MB-231; [15]) [µM] | other results
6 | > 85 | > 85 | > 85 | 5.8 | > 85 | > 85 | 0.2 | 0.125 | 8.8 | > 85 | C[C@H](O)[C@@H](NC(=O)[C@H](Cc1ccc(OCc2ccccc2)cc1)NC(=O)OC(C)(C)C)C(=O)N[C@@H](C[C@]1(O)C(=O)Nc2ccccc21)C(=O)NCc1ccccc1 | 9 |  | Non-Toxic | 9 | Not Active | Not Active | 10 | 9 | EC50 (Caco-2; [14]): 32 µM
7 | > 85 | > 85 | > 85 | 28.3 | > 85 | > 85 | 0.17 | 0.113 | 52 | > 85 | C[C@H](NC(=O)c1ccc(OCc2ccccc2)cc1)C(=O)N[C@@H](C[C@]1(O)C(=O)Nc2ccccc21)C(=O)NCc1ccccc1 | 21 | Not Active | Non-Toxic | 10 | Not Active | Not Active | 24 | 23 | 
8 | > 85 | > 85 | > 85 | 6.6 | > 85 | > 85 | 0.0102 | 0.0071 | 23.8 | > 85 | C[C@@H](O)[C@@H](NC(=O)c1ccc(OCc2ccccc2)cc1)C(=O)N[C@@H](C[C@]1(O)C(=O)Nc2ccccc21)C(=O)NCc1ccccc1 | 0.7 |  | Non-Toxic | 0.2 |  | Not Active | 0.4 | 0.7 | EC50 (Caco-2; [14]): 5 µM; EC50 (NCI-H727; Homo sapiens, NCI-H727, 48 h, read-out: EC50): 2 µM
